NALP3 yeast inh – NALP3 inhibition in yeast | Yeast reconstituted NLRP3/ASC/caspase-1, beta-gal luminescence, 24 h | AID 2825 | 330,000 tested, 0.39% active | inhibition, % at 10 µM;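 active = inhibition of 50% or more; inactive = inhibition below 50%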;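 note: plate controls were induced DMSO wells for no effect and uninduced yeast grown without galactose for full effect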
Mdm2 MdmX PPI – disrupts the human Mdm2-MdmX interaction; inhibition, % at 8 µM; SaOS-2 split-luciferase Mdm2/MdmX complementation, luminescence; 330,000 tested, 3% active; O15151+Q00987;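 active = inhibition of at least 50% at 8 µM in the primary screen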
T cruzi repl – blocks replication of Trypanosoma cruzi | 300,000 tested, 1.4% active | T. cruzi beta-gal in NIH3T3, luminescence, 90 h | AID 1885 | inhibition, % (concentration not given with the values);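 active = mean inhibition across valid replicates above about 55%, limit read from the data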;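 note: signal also drops with host cell toxicity which is not excluded here; 0% = plate median of DMSO wells and 100% = zero luminescence signal; higher percent means less beta-gal luminescence so fewer parasites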
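Read-out: Parasite load inhibition, % | Test system: Mouse NIH/3T3 fibroblasts infected with β-gal-expressing T. cruzi Tulahuen C4 | Amount: 5,000 cells/well | Medium: DMEM, 2% fetal bovine serum | Signal: GalScreen β-gal luminescence, detergent lysis, 60 min | Timing: 3 h attach, ≥90 h co-culture | Also added: Tulahuen C4 trypomastigotes, 5000/well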
Calb FLC – affects C. albicans growth with fluconazole; C. albicans CaCi-2 + fluconazole, Alamar Blue growth, 48 h; 300,000 tested, 0.57% active; growth inhibition, % (concentration not given with the values); AID 1979;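 active = growth inhibition above about 58% in most replicates, limit read from the data, passing the limit was not always enough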;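 note: all wells also contain fluconazole at 8 µg/ml as a sub-toxic cotreatment; 0% = median of DMSO wells and 100% = median of geldanamycin control wells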
CSC inhib – cancer stem cell inhibition. 300,000 tested, 1.1% active. inhibition, % at 7.5 µM. cancer stem cell-like cells viability, luminescence. AID 2717; in the data active = inhibition above about 75%; tested in HMLE shEcad cells
Beta apoptosis – blocks beta cell apoptosis. INS-1E cytokine-induced death, ATP luminescence, 48 h; percent of positive-control rescue, neutral wells zero. protection from apoptosis, % (concentration not given with the values). 300,000 tested, 0.8% active. AID 435005;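 active = Every replicate reaches about 75%, or at least half do and their mean reaches it too, limit read from the data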;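 note: 0% = cytokine-treated negative control wells and 100% = positive control rescue; higher means more ATP so stronger rescue from cytokine killing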
Starred values were filed as active, the others as inactive; x = no result shown; ! = not active in a repeat. Rows were chosen to be rich in hits. Some 5.3% of all compounds tested hit in one or more screens of this group.

SMILES	NALP3 yeast inh	Mdm2 MdmX PPI	T cruzi repl	Calb FLC	CSC inhib	Beta apoptosis
CC(=O)O[C@H]1C(=O)[C@@]2(C)C([C@H](OC(=O)c3ccccc3)[C@]3(O)C[C@H](OC(=O)[C@H](O)[C@@H](NC(=O)c4ccccc4)c4ccccc4)C(C)=C1C3(C)C)[C@]1(OC(C)=O)CO[C@@H]1C[C@H]2O (some centres not stated)	2.8	42.5	61.0*	3.0	48.5	22.5
COc1ccc(CNc2ncnc3cc(Cl)ccc23)cc1OC	x	x	17.1	-1.4	x	x
O=C(Cn1c2ccccc2c(=O)c2ccccc21)N/N=C/c1ccc(N2CCCC2)c([N+](=O)[O-])c1	x	x	-6.2	4.2	112.6*	30.5
C/C(=N/NC(=O)c1ccccc1O)c1ccc(N2C(=O)C3CCCCC3C2=O)cc1 (configuration not stated)	14.5	10.6	4.0	111.0*	-13.8	-2.2
Cc1ccc(-n2nc3c(N4CCC(C(=O)N5CCC(C(N)=O)CC5)CC4)nnc(C)c3c2C)cc1	8.6	-14.3	5.3	9.6	14.1	-6.7
COc1ccccc1NC(=O)CSc1nc2nccnc2c(=O)n1Cc1cccs1	7.4	7.6	6.5	-1.1	12.6	-13.4
O=C(CC1CCCC1)N1CCCC(Nc2cccc(F)c2)C1 (configuration not stated)	11.4	-1.5	-4.3	28.0	-19.8	2.7
CCN1C(=O)[C@H]2[C@H]3CN=C(SCc4ccc(Cl)cc4)N3[C@@](C)(C(=O)OC)[C@H]2C1=O	x	-1.3	x	x	x	x
NC(N)=NC(N)=Nc1ccc(SC(F)(F)F)cc1	12.8	28.6	-56.6	12.9	-6.2	115.9*
CCN(CC)c1ccc(C(=O)OCc2cc(=O)oc3cc(O)ccc23)cc1	8.6	36.3	11.0	-0.1	84.2*	30.5
Cc1nn(-c2ccccc2)c(C)c1/C=N/n1c(-c2ccc(C(C)(C)C)cc2)n[nH]c1=S	16.7	30.7	10.6	-6.5	80.2*	1.8
OCCNc1ncnc2ccc(Br)cc12	19.5	47.6	-6.0	-1.7	-17.7	-8.8
O=[N+]([O-])c1ccc(S(=O)(=O)NCC(c2ccco2)N2CCc3ccccc3C2)cc1 (configuration not stated)	8.1	-12.1	61.0*	2.0	-0.3	-4.0
CC1=C(C#N)C(c2cccnc2)C2=C(CC(c3ccc(Cl)cc3)CC2=O)N1 (configuration not stated)	19.4	10.3	60.1*	8.5	-0.6	-2.4
COc1ccc(/C=C/c2nc3ccccc3n2C)cc1	22.4	45.6	10.4	1.4	88.1*	105.6*
COc1ccccc1NC(=S)N(Cc1cccnc1)Cc1ccccc1Cl	5.9	9.2	-3.7	-1.5	-3.5	0.9
Cc1ccc(NC(C)C(=O)N/N=C/c2ccc([N+](=O)[O-])s2)cc1 (configuration not stated)	4.1	-27.2	82.1*	23.2	-0.2	-15.0
Cc1ccc(N/N=C2\CS(=O)(=O)N(C)c3ccsc32)cc1	13.1	-98.7	64.4*	6.8	9.1	5.0
COc1ccc(OC)c(-c2nc(CN3CCCCC3c3cccnc3)c(C)o2)c1 (configuration not stated)	-6.0	10.1	59.4*	-0.4	-4.5	5.6
C=CCn1cccc(/C=C/C(=O)c2ccc(C(C)(C)C)cc2)c1=S	x	x	13.3	-30.1	110.6*	1.2
Cc1cc(C(=O)C(C)Cl)c(C)n1Cc1ccco1 (configuration not stated)	11.4	19.7	2.4	-15.3	-14.9	-3.6
COc1ccc(/C=C2\Sc3ccc(C(=O)NCCN4CCCCCC4)cc3N(C)C2=O)cc1	15.6	42.5	20.7	3.9	7.8	-3.7
COc1ccc(-c2csc(N(CCCN3CCOCC3)C(=O)CCl)n2)cc1	10.6	6.3	4.9	-2.0	-13.1	-11.2
Cc1nc(-c2ccc(F)cc2)c(CC(=O)N(C)CC(=O)Nc2ccc(F)cc2)s1	17.1	14.7	-8.4	-2.2	-6.1	x
Cc1ccccc1Nc1c(-c2cccnc2)nc2ccc(Br)cn12	18.7	23.2	33.3	26.6	3.6	-19.7
SMILES	NALP3 yeast inh	Mdm2 MdmX PPI	T cruzi repl	Calb FLC	CSC inhib	Beta apoptosis
Cc1ccc([N+](=O)[O-])cc1NC(=O)CN(C1CCCCC1)S(=O)(=O)c1ccc(Cl)cc1	x	x	59.0*	6.0	x	x
Cc1cc(C(=O)N2CCc3ccccc3C2)no1	15.6	2.9	-3.2	-13.0	1.2	-9.0
O=C(CN1CCN(c2ccccc2)CC1)Nc1c(C(=O)C2CC2)oc2ccccc12	18.9	9.4	-6.0	-5.1	24.6	-4.5
CN1CCC(N(C)S(=O)(=O)c2ccc(C(C)(C)C)cc2)CC1	11.1	6.2	64.6*	-2.4	24.1	0.3
CCOC(=O)C1=C(N)Oc2ccc3ccccc3c2C1c1cccnc1 (configuration not stated)	-1.6	26.8	56.9*	-53.9	16.7	5.7
CN1CCc2nc(SCc3ccc(Cl)cc3)c(C#N)c(-c3cccs3)c2C1	14.4	-3.5	58.1*	1.9	-4.5	-11.3
O=C(c1ccc([N+](=O)[O-])s1)N1CCc2ccccc2C1	33.8	-10.2	84.0*	2.8	-3.6	-14.1
CCn1c(SCC(=O)N2CCOCC2)nc2oc3c(Cl)cc(Cl)cc3c(=O)c2c1=O	5.7	45.0	-16.5	-4.9	40.1	x
CC(C)c1ccc(CNCCCSc2ncccn2)cc1	14.1	5.8	71.0*	-15.8	-15.6	0.3
FC(F)(F)COc1nc(N/N=C/c2cccnc2)nc(N2CCCCC2c2ccccn2)n1 (configuration not stated)	-11.2	10.7	59.0*	11.4	4.6	12.3
O=C(/C=C/c1ccc(Cl)cc1)NCc1cccs1	36.8	-67.1	-6.0	-2.6	-12.0	-12.9
COCCN(CC(=O)Nc1cccc(C)c1C)C(=O)c1cc(-c2cccs2)nn1-c1ccccc1	16.5	5.4	x	x	33.6	2.0
COc1cc2c(cc1OC)CN(C(=O)/C=C/c1ccc([N+](=O)[O-])cc1)CC2	5.3	31.9	-7.5	2.6	-2.5	-4.8
CCn1cc(C(=O)O)c(=O)c2cc(F)c(N/N=C/c3ccccc3[N+](=O)[O-])cc21	3.7	24.0	34.3	-18.7	21.7	97.2*
Cc1ccc2c(c1)C(=O)C(=O)N2CC(=O)Nc1ccccc1NC(=O)c1ccccn1	-3.3	31.6	23.8	-42.5	x	-10.0
NC(=S)N/N=C/c1ccc(-c2cc(Cl)ccc2Cl)o1	16.9	29.8	67.3*	92.5*	27.9	10.1
O=C(N/N=C/c1sc2ccccc2c1O)c1cccc2ccccc12	x	x	26.6	87.7*	97.4*	97.1*

Screening results (PubChem BioAssay)
